Results from ChEMBL document CHEMBL1156156, “Conformationally-restricted amino acid analogues bearing a distal sulfonic acid show selective inhibition of system x(c)(-) over the vesicular glutamate transporter” (Bioorg Med Chem Lett, 2010).

Columns and labels:
Rattus norvegicus = organism: Rattus norvegicus; test: Inhibition of VGLUT in rat brain synaptic vesicles assessed as [3H]L-glutamate uptake at 5 mM after 24 hrs by liquid scintillation counting; assay type: tissue-based
Method in brief: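 Vesicular uptake used 250 μM L-glutamate as substrate, with inhibitor at 5 mM.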

[1] = biological target: T1, Cystine/glutamate transporter (Homo sapiens) (UniProt Q9UPY5); test: Inhibition of amino acid transport system xc- in human SNB19 cells assessed as [3H]L-glutamate uptake at 500 uM after 24 hrs by liquid scintillation counting; assay type: cell-based; settings: SNB-19
T1 sequence (whole entry): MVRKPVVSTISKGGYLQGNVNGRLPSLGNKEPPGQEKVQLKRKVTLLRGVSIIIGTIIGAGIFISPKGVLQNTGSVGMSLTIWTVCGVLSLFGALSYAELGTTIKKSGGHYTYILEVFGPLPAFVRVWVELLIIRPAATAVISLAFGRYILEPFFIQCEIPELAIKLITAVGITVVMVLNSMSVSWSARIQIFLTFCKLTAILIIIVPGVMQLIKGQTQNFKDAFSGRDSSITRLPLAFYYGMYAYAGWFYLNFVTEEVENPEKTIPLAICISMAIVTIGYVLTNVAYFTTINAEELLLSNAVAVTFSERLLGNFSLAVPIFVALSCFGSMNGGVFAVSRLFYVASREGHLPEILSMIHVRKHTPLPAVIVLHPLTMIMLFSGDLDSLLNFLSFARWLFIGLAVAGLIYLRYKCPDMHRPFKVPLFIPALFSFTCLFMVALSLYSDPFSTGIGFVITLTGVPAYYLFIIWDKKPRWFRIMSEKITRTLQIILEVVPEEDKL
Method in brief: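 Uptake begun by adding ³H-L-glutamate (100 μM) with inhibitor (500 μM) to the wells and run for 5 min. Wells rinsed three times with 0°C HBHS, and cells lysed in 0.4 M NaOH for 24 h. A 200 μl aliquot was acidified with acetic acid and radioactivity counted against background.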

[2] = biological target: T2, Cystine/glutamate transporter (Homo sapiens, UniProt Q9UPY5); test: Inhibition of amino acid transport system xc-
T2 sequence (Q9UPY5 whole entry): T1 sequence (whole entry)
Method in brief: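 Cells were given 100 μM ³H-L-glutamate plus 500 μM inhibitor, and uptake ran for 5 min. Wells were rinsed three times with 0°C HBHS, and cells were lysed in 0.4 M NaOH for 24 h. Acetic acid was added to a lysate aliquot, and radioactivity was counted against background.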

[3] = Inhibition of VGLUT

| SMILES | Drug uptake (Rattus norvegicus) [%] | Drug uptake [1] [%] | IC50 [2] [µM] | IC50 [3] [µM] |
| --- | --- | --- | --- | --- |
| Nc1c(/N=N/c2ccc(-c3ccc(/N=N/c4cc(S(=O)(=O)O)c5ccccc5c4N)cc3)cc2)cc(S(=O)(=O)O)c2ccccc12 | 31 |  |  |  |
| NC(C(=O)O)c1csc2ccccc12 (stereo unspecified) | 31 | 53 |  |  |
| NC(C(=O)O)c1ccc(-c2ccc(C(=O)O)cc2)cc1 (stereo unspecified) | 75 | 27 |  |  |
| NC(C(=O)O)c1ccc(-c2cccs2)s1 (stereo unspecified) | 53 | 69 |  |  |
| N[C@H](C(=O)O)c1ccc(C(=O)O)cc1 |  |  | 5 |  |
| N[C@H](Cc1ccc(S(=O)(=O)O)cc1)C(=O)O | 102 | 101 |  |  |
| NC(C(=O)O)c1ccc(Br)s1 (stereo unspecified) | 37 | 83 |  |  |
| N[C@@H](COS(=O)(=O)O)C(=O)O |  |  | 26 |  |
| N[C@@H](C(=O)O)c1ccc(S(=O)(=O)O)s1 | 104 | 55 |  |  |
| N[C@H](C(=O)O)c1ccc(S(=O)(=O)O)cc1 | 105 | 55 |  |  |
| Cc1csc(C(=O)O)c1N | 91 | 83 |  |  |
| Cc1c(C(=O)O)sc(N)c1C(=O)O | 44 | 57 |  |  |
| CC(N)(Cc1ccc(S(=O)(=O)O)cc1)C(=O)O (stereo unspecified) | 98 | 106 |  |  |
| N[C@@H](Cc1ccc(S(=O)(=O)O)cc1)C(=O)O | 131 | 90 |  |  |
| Cc1cc(C(N)C(=O)O)sc1C (stereo unspecified) | 57 | 73 |  |  |
| Cc1cc(-c2ccc(/N=N/c3c(S(=O)(=O)O)cc4cc(S(=O)(=O)O)cc(N)c4c3O)c(C)c2)ccc1/N=N/c1c(S(=O)(=O)O)cc2cc(S(=O)(=O)O)cc(N)c2c1O [TRYPAN BLUE] |  |  |  | 0.05 |
| N[C@@H](C(=O)O)c1ccc(S(=O)(=O)O)cc1 | 108 | 98 |  |  |
| N[C@@H](Cn1oc(=O)[nH]c1=O)C(=O)O [QUISQUALATE] |  |  | 5 |  |
| N[C@H](C(=O)O)c1ccc(S(=O)(=O)O)s1 | 92 | 32 |  |  |
| NC(C(=O)O)c1ccc(S(=O)(=O)O)s1 (stereo unspecified) | 81 | 26 |  |  |
| N[C@@H](CCS(=O)(=O)O)C(=O)O |  |  | 35 |  |
| NC(Cc1ccc(Br)cc1S(=O)(=O)O)C(=O)O (stereo unspecified) | 77 | 83 |  |  |
| NC(C(=O)O)c1c[nH]cn1 (stereo unspecified) | 95 | 96 |  |  |
| N[C@@H](CS)C(=O)O |  | 22 |  |  |
